pIC50: −log10 of the molar value. Activity calls are given as the source filed them. The rule behind the calls is not given here.
Key:
Mus musculus [1] = assay: Antiinflammatory activity in histamine-induced paw edema in Balb/c mouse assessed as inhibition of paw edema at 100 mg/kg, ip administered 1 hr prior to histamine challenge and measured after 1 hr relative to control; assay type: functional; conditions: time 2 hrs
Outline: (§1)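 BALB/c mice of either sex (30–35 g), 8 per group, dosed i.p. with 10% DMSO, reference drug or compound (100 mg/kg). After 1 h, subplantar irritant: PGE2 0.01 µg/ml, bradykinin 20 µg/ml, histamine 0.1 ml of 1 mg/ml, or leukotriene 10 µg/ml.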

Mus musculus [2] = assay: Antiinflammatory activity in histamine-induced paw edema in Balb/c mouse assessed as inhibition of paw edema at 100 mg/kg, ip administered 1 hr prior to histamine challenge and measured after 5 hrs; assay type: functional, organism-based; conditions: time 6.0 hrs; outline: as §1
Mus musculus [3] = assay: Antiinflammatory activity in PGE2-induced paw edema in Balb/c mouse assessed as inhibition of paw edema at 100 mg/kg, ip administered 1 hr prior to PGE2 challenge and measured up to 5 hrs relative to control; assay type: functional; conditions: time 2-6 hrs; outline: as §1
Mus musculus [4] = assay: Antiinflammatory activity in leukotriene-induced paw edema in Balb/c mouse assessed as inhibition of paw edema at 100 mg/kg, ip administered 1 hr prior to leukotriene challenge and measured after 3 hrs relative to control; assay type: functional; conditions: time 4 hrs; outline: as §1
Mus musculus [5] = assay: Antiinflammatory activity in PGE2-induced paw edema in Balb/c mouse assessed as inhibition of paw edema at 100 mg/kg, ip administered 1 hr prior to PGE2 challenge and measured after 4 hrs relative to control; assay type: functional; conditions: time 5 hrs; outline: as §1
Mus musculus [6] = assay: Antiinflammatory activity in PGE2-induced paw edema in Balb/c mouse assessed as inhibition of paw edema at 100 mg/kg, ip administered 1 hr prior to PGE2 challenge and measured after 5 hrs; assay type: functional, organism-based; conditions: time 6.0 hrs; outline: as §1
Mus musculus [7] = assay: Antiinflammatory activity in leukotriene-induced paw edema in Balb/c mouse assessed as inhibition of paw edema at 100 mg/kg, ip administered 1 hr prior to leukotriene challenge and measured after 2 hrs relative to control; assay type: functional; conditions: time 3 hrs; outline: as §1
[8] = Antiinflammatory activity assessed as inhibition of heat-induced albumin denaturation preincubated for 20 mins followed by heating at 51 degC and measured after 3 mins by UV-vis spectrophotometric method

SMILES	inhibition in vivo at 100 mg/kg (Mus musculus [1])	inhibition (Mus musculus [2])	inhibition in vivo at 100 mg/kg (Mus musculus [3])	inhibition in vivo at 100 mg/kg (Mus musculus [4])	inhibition in vivo at 100 mg/kg (Mus musculus [5])	inhibition (Mus musculus [6])	inhibition in vivo at 100 mg/kg (Mus musculus [7])	pIC50 [8]
Cc1ccc(C(=O)CC2CC(=O)N(c3ccc(S(N)(=O)=O)cc3)C2=O)cc1 (stereo not drawn)	32.4%	Active	61.6%	74.4%	–	–	–	–
O=C1CCCCC1C1CC(=O)N(Cc2ccccc2)C1=O (stereo not drawn)	–	–	–	–	64.6%	Active	60.1%	4.61

From ChEMBL document CHEMBL4715833, “Design, synthesis, in-vitro, in-vivo and in-silico studies of pyrrolidine-2,5-dione derivatives as multitarget anti-inflammatory agents” (Eur J Med Chem, 2020)
